Data as given in ChEMBL document CHEMBL2010793, “Synthesis of novel 7-oxo and 7-hydroxy trifluoroallocolchicinoids with cytotoxic effect” (Bioorg Med Chem, 2012).

How the values were obtained:
KB [1] = assay: Cytotoxicity against human KB cells assessed as inhibition of cell proliferation at 10^-6 M after 72 hrs by MTS assay; format: functional; details: read-out: GI
Summary of the method: (§1)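 KB cells seeded at 650 cells/well in 200 µl medium, dosed 24 h later with compounds from DMSO (1% DMSO final; controls DMSO only). After 72 h, MTS added for 3 h at 37 °C, A490 read; inhibition from treated/control OD ratio. Single-concentration tests in triplicate with docetaxel 2.5 10^-10 M reference; IC50 runs in separate duplicate.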

KB [2] = assay: Cytotoxicity against human KB cells assessed as inhibition of cell proliferation at 10^-5 M after 72 hrs by MTS assay; format: functional; details: read-out: GI; summary of the method: as §1
Ovis aries = species: Ovis aries; assay: Inhibition of sheep brain tubulin polymerization at 6.7 x 10^-5 M after 15 mins by turbidimetry analysis
Summary of the method: (§2)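 Microtubule protein from sheep brain, purified by two assembly/disassembly cycles (37 °C/0 °C) in 100 mM MES pH 6.6, 1 mM EGTA, 0.5 mM MgCl2. Compound with microtubule solution held 10 min at 37 °C then 5 min at 0 °C; polymerization followed by turbidity at 350 nm. Screened at 6.7 10^-5 M in triplicate, deoxypodophyllotoxin reference.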

KB [3] = assay: Cytotoxicity against human KB cells assessed as inhibition of cell proliferation after 72 hrs by MTS assay; format: functional, cell-based; summary of the method: as §1
[4] = Inhibition of sheep brain tubulin polymerization after 15 mins by turbidimetry analysis; design: species or system Ovis aries; summary of the method: as §2
[5] = Inhibition of tubulin polymerization
Summary of the method: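 Sheep brain microtubule protein was purified by two assembly/disassembly cycles (37 °C/0 °C) in 100 mM MES pH 6.6, 1 mM EGTA, 0.5 mM MgCl2. Samples were incubated 10 min at 37 °C, then 5 min at 0 °C, and polymerization was read by turbidimetry at 350 nm. Compounds were tested at 6.7 10^-5 M in triplicate, with deoxypodophyllotoxin as reference.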

KB [6] = assay: Cytotoxicity against human KB cells; format: functional, cell-based
Summary of the method: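 KB cells seeded at 650 cells/well and dosed 24 h later with compounds in DMSO (1% final). Screened at 10^-5 and 10^-6 M in triplicate, with docetaxel 2.5 10^-10 M as reference. After 72 h, MTS was added for 3 h at 37 °C and A490 was read. Inhibition was derived from treated/control OD. IC50 was run in separate duplicate when inhibition exceeded 80% at 10^-5 M.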

COc1cc2c(cc1OC)[C@H](O)C[C@@H](NC(=O)C(F)(F)F)c1ccccc1-2 (racemic)
inhibition of growth at 1 µM (KB [1]): 0%
inhibition of growth at 10 µM (KB [2]): 9%
inhibition (Ovis aries): 23%

COc1cc2c(c(OC)c1OC)-c1ccccc1C(NC(=O)C(F)(F)F)CC2=O (stereo unspecified)
IC50 (KB [3]): 2950 nM
inhibition of growth at 1 µM (KB [1]): 18%
inhibition of growth at 10 µM (KB [2]): 91%
IC50 [4]: 80000 nM
inhibition (Ovis aries): 48%

COc1cc2c(c(OC)c1OC)-c1ccc(O)cc1C(NC(=O)C(F)(F)F)CC2O (mixture of isomers)
inhibition of growth at 1 µM (KB [1]): 0%
inhibition of growth at 10 µM (KB [2]): 60%
inhibition (Ovis aries): 29%

COc1ccc2c(c1)[C@@H](NC(C)=O)CCc1cc(OC)c(OC)c(OC)c1-2
IC50 [5]: 700 nM
IC50 (KB [6]): 19 nM

COc1ccc(-c2ccc(OC)c3c2C(NC(=O)C(F)(F)F)CC3=O)c(OC)c1OC (stereo unspecified)
IC50 (KB [3]): 1250 nM
inhibition of growth at 1 µM (KB [1]): 0%
inhibition of growth at 10 µM (KB [2]): 97%
inhibition (Ovis aries): 33%

COc1cc2c(cc1OC)-c1ccc(O)cc1C(NC(=O)C(F)(F)F)CC2=O (stereo unspecified)
inhibition of growth at 1 µM (KB [1]): 0%
inhibition of growth at 10 µM (KB [2]): 40%
inhibition (Ovis aries): 24%

COc1ccc2c(c1)C(NC(=O)C(F)(F)F)CC(=O)c1cc(OC)c(OC)c(OC)c1-2 (racemic)
IC50 (KB [3]): 45 nM
inhibition of growth at 1 µM (KB [1]): 98%
inhibition of growth at 10 µM (KB [2]): 96%
IC50 [4]: 12000 nM
inhibition (Ovis aries): 89%

COc1cc([C@@H]2c3cc4c(cc3C[C@H]3COC(=O)[C@@H]32)OCO4)cc(OC)c1OC [DESOXYPODOPHYLLOTOXIN]
IC50 (KB [3]): 3 nM
inhibition of growth at 1 µM (KB [1]): 100%
inhibition of growth at 10 µM (KB [2]): 100%
IC50 [4]: 3200 nM
inhibition (Ovis aries): 100%

COc1cc2c(cc1OC)-c1ccccc1C(NC(=O)C(F)(F)F)CC2=O (stereo unspecified)
inhibition of growth at 1 µM (KB [1]): 0%
inhibition of growth at 10 µM (KB [2]): 92%
inhibition (Ovis aries): 12%

COc1cc2c(c(OC)c1OC)-c1ccccc1C(NC(=O)C(F)(F)F)CC2O (mixture of isomers)
inhibition of growth at 1 µM (KB [1]): 0%
inhibition of growth at 10 µM (KB [2]): 8%
IC50 [4]: 13000 nM
inhibition (Ovis aries): 89%

COc1ccc2c(c1)C(NC(=O)C(F)(F)F)CC(O)c1cc(OC)c(OC)c(OC)c1-2 (stereo unspecified)
IC50 (KB [3]): 1600 nM
inhibition of growth at 1 µM (KB [1]): 0%
inhibition of growth at 10 µM (KB [2]): 94%
inhibition (Ovis aries): 18%

COc1ccc2c(c1)C(NC(=O)C(F)(F)F)CC(=O)c1cc(OC)c(OC)cc1-2 (stereo unspecified)
inhibition of growth at 1 µM (KB [1]): 0%
inhibition of growth at 10 µM (KB [2]): 38%
IC50 [4]: 60000 nM
inhibition (Ovis aries): 63%

COc1ccc2c(c1)C(NC(=O)C(F)(F)F)CC(O)c1cc(OC)c(OC)cc1-2 (mixture of isomers)
inhibition of growth at 1 µM (KB [1]): 0%
inhibition of growth at 10 µM (KB [2]): 9%
inhibition (Ovis aries): 2%

COc1cc2c(c(OC)c1OC)-c1ccc(O)cc1C(NC(=O)C(F)(F)F)CC2=O (stereo unspecified)
IC50 (KB [3]): 330 nM
inhibition of growth at 1 µM (KB [1]): 37%
inhibition of growth at 10 µM (KB [2]): 96%
IC50 [4]: 37000 nM
inhibition (Ovis aries): 62%

COc1cc2c(cc1OC)C(O)CC(NC(=O)C(F)(F)F)c1cc(O)ccc1-2 (mixture of isomers)
inhibition of growth at 1 µM (KB [1]): 0%
inhibition of growth at 10 µM (KB [2]): 2%
inhibition (Ovis aries): 13%
